Source: ChEMBL document CHEMBL3046081, “Phytotoxic effect, uptake, and transformation of biochanin A in selected weed species” (J Agric Food Chem, 2012)

Legend:
Shoot [1] = test: Drug metabolism in Silene noctiflora shoot assessed as transformation to genistein at 400 uM after 14 days measured per gm of dry weight by LC-MS analysis; assay type: ADME; details: 336 h
Summary of the method: (§1)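 Pregerminated seeds, 14 per container, transplanted onto 0.5% agar medium containing biochanin A. Grown at 24 ± 1 °C under a 16 h light/8 h dark photoperiod and harvested 14 days after transplanting. Roots and shoots collected separately, blotted, washed twice, then freeze-dried. Tissue extracted by ASE at 40 °C and analysed by LC-ESI-MS against commercial standards. Two replicates per treatment.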

Root [2] = test: Drug uptake in Geranium molle root at 20 uM after 14 days measured per gm of dry weight by LC-MS analysis; assay type: ADME; details: 336 h
Summary of the method: (§2)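 Pregerminated seeds (14 per container) were grown on 20 mL 0.5% agar medium containing biochanin A, at 24 ± 1 °C with a 16 h light/8 h dark cycle. There were two replicates per treatment: 14 containers for S. noctiflora, 9 for G. molle and E. crus-galli. At 14 days, roots and shoots were harvested separately, washed, blotted and freeze-dried. Extraction was ASE at 40 °C, 1600 psi, 3 cycles. Analysis was LC-ESI-MS SIM against standards.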

Root [3] = test: Drug metabolism in Echinochloa crus-galli (barnyard grass) root assessed as transformation to p-coumaric acid at 400 uM after 14 days measured per gm of dry weight by LC-MS analysis; assay type: ADME; details: 336 h; summary of the method: as §1
Root [4] = test: Drug metabolism in Silene noctiflora root assessed as transformation to sissotrin at 400 uM after 14 days measured per gm of dry weight by LC-MS analysis; assay type: ADME; details: 336 h; summary of the method: as §1
Root [5] = test: Drug metabolism in Echinochloa crus-galli (barnyard grass) root assessed as transformation to sissotrin at 20 uM after 14 days measured per gm of dry weight by LC-MS analysis; assay type: ADME; details: 336 h; summary of the method: as §1
Shoot [6] = test: Drug metabolism in Geranium molle shoot assessed as transformation to genistein at 20 uM after 14 days measured per gm of dry weight by LC-MS analysis; assay type: ADME; details: 336 h; summary of the method: as §1
Root [7] = test: Drug metabolism in Geranium molle root assessed as transformation to pratensein at 400 uM after 14 days measured per gm of dry weight by LC-MS analysis; assay type: ADME; details: 336 h; summary of the method: as §1
Shoot [8] = test: Drug metabolism in Geranium molle shoot assessed as transformation to sissotrin at 20 uM after 14 days measured per gm of dry weight by LC-MS analysis; assay type: ADME; details: 336 h; summary of the method: as §1
Leaf = test: Drug recovery in leaf of Secale cereale (rye) at 50 ng/g by LC-MS analysis
Shoot [9] = test: Drug metabolism in Geranium molle shoot assessed as transformation to dihydrobiochanin A at 20 uM after 14 days measured per gm of dry weight by LC-MS analysis; assay type: ADME; details: 336 h; summary of the method: as §1
Shoot [10] = test: Drug metabolism in Silene noctiflora shoot assessed as transformation to pratensein at 20 uM after 14 days measured per gm of dry weight by LC-MS analysis; assay type: ADME; details: 336 h; summary of the method: as §1
Root [11] = test: Drug uptake in Echinochloa crus-galli (barnyard grass) root at 20 uM after 14 days measured per gm of dry weight by LC-MS analysis; assay type: ADME; details: 336 h; summary of the method: as §2
Shoot [12] = test: Drug metabolism in Silene noctiflora shoot assessed as transformation to dihydrobiochanin A at 20 uM after 14 days measured per gm of dry weight by LC-MS analysis; assay type: ADME; details: 336 h; summary of the method: as §1
Shoot [13] = test: Drug metabolism in Silene noctiflora shoot assessed as transformation to pratensein at 400 uM after 14 days measured per gm of dry weight by LC-MS analysis; assay type: ADME; details: 336 h; summary of the method: as §2
Shoot [14] = test: Drug metabolism in Geranium molle shoot assessed as transformation to p-coumaric acid at 400 uM after 14 days measured per gm of dry weight by LC-MS analysis; assay type: ADME; details: 336 h; summary of the method: as §1
Root [15] = test: Drug metabolism in Geranium molle root assessed as transformation to sissotrin at 20 uM after 14 days measured per gm of dry weight by LC-MS analysis; assay type: ADME; details: 336 h; summary of the method: as §1
Shoot [16] = test: Drug uptake in Silene noctiflora shoot at 400 uM after 14 days measured per gm of dry weight by LC-MS analysis; assay type: ADME; details: 336 h; summary of the method: as §2
Root [17] = test: Drug metabolism in Geranium molle root assessed as transformation to sissotrin at 400 uM after 14 days measured per gm of dry weight by LC-MS analysis; assay type: ADME; details: 336 h; summary of the method: as §1
Root [18] = test: Drug metabolism in Silene noctiflora root assessed as transformation to genistein at 400 uM after 14 days measured per gm of dry weight by LC-MS analysis; assay type: ADME; details: 336 h; summary of the method: as §1
Root [19] = test: Drug metabolism in Silene noctiflora root assessed as transformation to genistein at 20 uM after 14 days measured per gm of dry weight by LC-MS analysis; assay type: ADME; details: 336 h; summary of the method: as §1
Shoot [20] = test: Drug metabolism in Echinochloa crus-galli (barnyard grass) shoot assessed as transformation to pratensein at 20 uM after 14 days measured per gm of dry weight by LC-MS analysis; assay type: ADME; details: 336 h; summary of the method: as §1
Root [21] = test: Drug metabolism in Silene noctiflora root assessed as transformation to pratensein at 400 uM after 14 days measured per gm of dry weight by LC-MS analysis; assay type: ADME; details: 336 h; summary of the method: as §1
Shoot [22] = test: Drug metabolism in Echinochloa crus-galli (barnyard grass) shoot assessed as transformation to dihydrobiochanin A at 20 uM after 14 days measured per gm of dry weight by LC-MS analysis; assay type: ADME; details: 336 h; summary of the method: as §1
Root [23] = test: Drug metabolism in Geranium molle root assessed as transformation to p-coumaric acid at 20 uM after 14 days measured per gm of dry weight by LC-MS analysis; assay type: ADME; details: 336 h; summary of the method: as §1
Shoot [24] = test: Drug metabolism in Silene noctiflora shoot assessed as transformation to p-coumaric acid at 400 uM after 14 days measured per gm of dry weight by LC-MS analysis; assay type: ADME; details: 336 h; summary of the method: as §1
Root [25] = test: Drug metabolism in Echinochloa crus-galli (barnyard grass) root assessed as transformation to dihydrobiochanin A at 400 uM after 14 days measured per gm of dry weight by LC-MS analysis; assay type: ADME; details: 336 h; summary of the method: as §1
Shoot [26] = test: Drug uptake in Echinochloa crus-galli (barnyard grass) shoot at 20 uM after 14 days measured per gm of dry weight by LC-MS analysis; assay type: ADME; details: 336 h; summary of the method: as §2
Shoot [27] = test: Drug metabolism in Silene noctiflora shoot assessed as transformation to dihydrobiochanin A at 400 uM after 14 days measured per gm of dry weight by LC-MS analysis; assay type: ADME; details: 336 h; summary of the method: as §1
Shoot [28] = test: Drug metabolism in Silene noctiflora shoot assessed as transformation to sissotrin at 20 uM after 14 days measured per gm of dry weight by LC-MS analysis; assay type: ADME; details: 336 h; summary of the method: as §2
Root [29] = test: Drug metabolism in Geranium molle root assessed as transformation to p-coumaric acid at 400 uM after 14 days measured per gm of dry weight by LC-MS analysis; assay type: ADME; details: 336 h; summary of the method: as §1
Root [30] = test: Drug metabolism in Geranium molle root assessed as transformation to dihydrobiochanin A at 400 uM after 14 days measured per gm of dry weight by LC-MS analysis; assay type: ADME; details: 336 h; summary of the method: as §1
Shoot [31] = test: Drug metabolism in Geranium molle shoot assessed as transformation to pratensein at 20 uM after 14 days measured per gm of dry weight by LC-MS analysis; assay type: ADME; details: 336 h; summary of the method: as §1
Root [32] = test: Drug metabolism in Silene noctiflora root assessed as transformation to dihydrobiochanin A at 20 uM after 14 days measured per gm of dry weight by LC-MS analysis; assay type: ADME; details: 336 h; summary of the method: as §1
Root [33] = test: Drug metabolism in Silene noctiflora root assessed as transformation to sissotrin at 20 uM after 14 days measured per gm of dry weight by LC-MS analysis; assay type: ADME; details: 336 h; summary of the method: as §1
Root [34] = test: Drug metabolism in Geranium molle root assessed as transformation to dihydrobiochanin A at 20 uM after 14 days measured per gm of dry weight by LC-MS analysis; assay type: ADME; details: 336 h; summary of the method: as §1

COc1ccc(-c2coc3cc(O)cc(O)c3c2=O)cc1 [BIOCHANIN]
Drug metabolism (Shoot [1]): 0.15 µmol
Drug uptake (Root [2]): 9.93 µmol
Drug metabolism (Root [3]): 0.11 µmol
Drug metabolism (Root [4]): 2.99 µmol
Drug metabolism (Root [5]): 0.48 µmol
Drug metabolism (Shoot [6]): 0.09 µmol
Drug metabolism (Root [7]): 0.32 µmol
Drug metabolism (Shoot [8]): 1.5 µmol
Drug recovery (Leaf): 93%
Drug metabolism (Shoot [9]): 0.01 µmol
Drug metabolism (Shoot [10]): 0.1 µmol
Drug uptake (Root [11]): 1.75 µmol
Drug metabolism (Shoot [12]): 0 µmol
Drug metabolism (Shoot [13]): 0.06 µmol
Drug metabolism (Shoot [14]): 0.03 µmol
Drug metabolism (Root [15]): 36.06 µmol
Drug uptake (Shoot [16]): 1.11 µmol
Drug metabolism (Root [17]): 123.61 µmol
Drug metabolism (Root [18]): 0.13 µmol
Drug metabolism (Root [19]): 0.08 µmol
Drug metabolism (Shoot [20]): 0.47 µmol
Drug metabolism (Root [21]): 0.11 µmol
Drug metabolism (Shoot [22]): 0 µmol
Drug metabolism (Root [23]): 0.06 µmol
Drug metabolism (Shoot [24]): 0.01 µmol
Drug metabolism (Root [25]): 0.27 µmol
Drug uptake (Shoot [26]): 0.05 µmol
Drug metabolism (Shoot [27]): 0.02 µmol
Drug metabolism (Shoot [28]): 2.36 µmol
Drug metabolism (Root [29]): 0.05 µmol
Drug metabolism (Root [30]): 0.31 µmol
Drug metabolism (Shoot [31]): 0.02 µmol
Drug metabolism (Root [32]): 0.01 µmol
Drug metabolism (Root [33]): 1.72 µmol
Drug metabolism (Root [34]): 0.38 µmol
